Results published in ChEMBL document CHEMBL4033620, “Design, synthesis and biological evaluation of quinoline derivatives as HDAC class I inhibitors” (Eur J Med Chem, 2017).
Each block holds one compound with its values, some of them ahead of it.

Columns and labels:
[1] = target: Histone deacetylase (HDAC1 and HDAC2) (Homo sapiens, UniProt Q13547+Q92769); experiment: Inhibition of HDAC1/2 in human HeLa cell nuclear extract using COLOR DE LYS as substrate pretreated for 5 mins followed by substrate addition measured after 30 mins by UV-absorption method; type: cell-based
[2] = test system: MOLT-4; experiment: Antiproliferative activity against human MOLT4 cells after 48 hrs by MTT assay; type: functional, cell-based; details: MOLT-4, 48 h
[3] = test system: HEL; experiment: Antiproliferative activity against human HEL cells after 48 hrs by MTT assay; type: functional, cell-based
[4] = test system: K562; experiment: Antiproliferative activity against human K562 cells after 48 hrs by MTT assay; type: functional, cell-based; details: K562, 48 h
[5] = test system: PC-3; experiment: Antiproliferative activity against human PC3 cells after 48 hrs by MTT assay; type: functional, cell-based; details: PC-3, 48 h
Summary of the method: (§1)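 Cells grown in RPMI1640 with 10% FBS at 37°C, 5% CO2. Seeded at 4000–5000 cells/well for 8 h, then exposed to a range of compound concentrations for 48 h. 0.5% MTT solution added for 4 h, formazan dissolved in DMSO, absorbance read at 570 nm. IC50 derived from inhibition ratios, given as mean ± standard deviation of two or three separate determinations.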

[6] = test system: HeLa; experiment: Antiproliferative activity against human HeLa cells after 48 hrs by MTT assay; type: functional, cell-based; summary of the method: as §1
[7] = test system: K562; experiment: Induction of apoptosis in human K562 cells assessed as necrotic cells at 2 uM after 24 hrs by Annexin V-FITC/propidium iodide staining-based flow cytometry (reference value: 0.035%); type: functional
[8] = test system: K562; experiment: Induction of apoptosis in human K562 cells assessed as late apoptotic cells at 2 uM after 24 hrs by Annexin V-FITC/propidium iodide staining-based flow cytometry (reference value: 2.83%); type: functional
[9] = test system: K562; experiment: Induction of apoptosis in human K562 cells assessed as early apoptotic cells at 2 uM after 24 hrs by Annexin V-FITC/propidium iodide staining-based flow cytometry (reference value: 4.78%); type: functional
[10] = test system: K562; experiment: Induction of apoptosis in human K562 cells assessed as viable cells at 2 uM after 24 hrs by Annexin V-FITC/propidium iodide staining-based flow cytometry (reference value: 92.4%); type: functional
[11] = test system: K562; experiment: Induction of apoptosis in human K562 cells assessed as necrotic cells at 1 uM after 24 hrs by Annexin V-FITC/propidium iodide staining-based flow cytometry (reference value: 0.035%); type: functional
[12] = test system: K562; experiment: Induction of apoptosis in human K562 cells assessed as late apoptotic cells at 1 uM after 24 hrs by Annexin V-FITC/propidium iodide staining-based flow cytometry (reference value: 2.83%); type: functional
[13] = test system: K562; experiment: Induction of apoptosis in human K562 cells assessed as early apoptotic cells at 1 uM after 24 hrs by Annexin V-FITC/propidium iodide staining-based flow cytometry (reference value: 4.78%); type: functional
[14] = test system: K562; experiment: Induction of apoptosis in human K562 cells assessed as viable cells at 1 uM after 24 hrs by Annexin V-FITC/propidium iodide staining-based flow cytometry (reference value: 92.4%); type: functional
[15] = test system: K562; experiment: Induction of apoptosis in human K562 cells after 24 hrs by Annexin V-FITC/propidium iodide staining-based flow cytometric method; type: functional, cell-based

SMILES: O=C(/C=C/c1ccc(CN(Cc2ccccc2)Cc2ccc3cc(Br)ccc3n2)cc1)NO
IC50 [1]: > 1000 nM

SMILES: O=C(/C=C/c1cccc(CN(Cc2ccccc2)Cc2ccc3cc(Br)ccc3n2)c1)NO
IC50 [1]: > 1000 nM

SMILES: COc1ccc2nc(CN(Cc3ccccc3)Cc3ccc(/C=C/C(=O)NO)cc3)ccc2c1
IC50 [1]: > 1000 nM

SMILES: COc1cccc2ccc(CNCc3ccc(/C=C/C(=O)NO)cc3)nc12
IC50 [1]: 206 nM
IC50 [2]: 190 nM
IC50 [3]: 220 nM
IC50 [4]: 750 nM
IC50 [5]: 4600 nM
IC50 [6]: 3330 nM

SMILES: O=C(NO)c1ccc(CNCc2ccc3ccccc3n2)cc1
IC50 [1]: > 1000 nM

SMILES: O=C(/C=C/c1ccc(CN(Cc2ccccc2)Cc2ccc3cc(Cl)ccc3n2)cc1)NO
IC50 [1]: > 1000 nM

SMILES: O=C(CCCCCCC(=O)Nc1ccccc1)NO [VORINOSTAT]
Activity [7]: 0.05%
Activity [8]: 4.04%
Activity [9]: 6.97%
Activity [10]: 88.9%
Activity [11]: 0.06%
Activity [12]: 2.99%
Activity [13]: 6.1%
Activity [14]: 90.8%
IC50 [5]: 13900 nM
Activity [15]: Dose-dependent effect

SMILES: O=C(NO)c1ccc(CNCc2ccc3cccc(Cl)c3n2)cc1
IC50 [1]: > 1000 nM

SMILES: COc1ccc2nc(CN(C(=O)Cc3ccc(/C=C/C(=O)NO)cc3)c3ccccc3)ccc2c1
IC50 [1]: 560 nM

Other lines, results leading:

IC50 [1]: 720 nM
SMILES: O=C(/C=C/c1ccc(CC(=O)N(Cc2ccc3ccccc3n2)c2ccccc2)cc1)NO

IC50 [1]: 724 nM
SMILES: COc1cccc2ccc(CN(C(=O)c3ccc(/C=C/C(=O)NO)cc3)c3ccccc3)nc12

IC50 [1]: > 1000 nM
SMILES: O=C(/C=C/c1ccc(CC(=O)N(Cc2ccc3cc(Br)ccc3n2)c2ccccc2)cc1)NO

IC50 [1]: > 1000 nM
SMILES: O=C(/C=C/c1ccc(C(=O)N(Cc2ccc3ccccc3n2)c2ccccc2)cc1)NO

IC50 [1]: 744 nM
SMILES: COc1ccc(N(Cc2ccc3ccccc3n2)C(=O)c2ccc(/C=C/C(=O)NO)cc2)cc1
